# Data as given in ChEMBL document CHEMBL1926500, “Design, synthesis, biological evaluation and molecular modeling of 1,3,4-oxadiazoline analogs of combretastatin-A4 as novel antitubulin agents” (Bioorg Med Chem, 2012).
# Legend:
# [1] = tested on: B16-F10; test: Antiproliferative activity against mouse B16F10 cells after 48 hrs by MTT assay; type: functional, cell-based; conditions: B16-F10, 48 h
# Outline: (§1)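 Cells grown to log phase in RPMI 1640 with 10% FBS, seeded at 2×10^4 cells/mL, then left 24 h at 37 °C, 5% CO2 before dosing at pre-set concentrations. […] After 48 h exposure, MTT (2.5 mg/mL in PBS) was added for 4 h, then SDS/isobutyl alcohol/HCl extraction overnight at 37 °C, and OD read at 570 nm. Triplicate wells per concentration; each assay run at least three times; IC50 derived.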
# [2] = Inhibition of bovine brain tubulin polymerization after 20 mins by turbidimetry; set-up: species or system Bos taurus
# Outline: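 Bovine brain tubulin, purified in-house, used at 10 μM in glutamate buffer and preincubated with varying compound concentrations at 30 °C, then cooled to 0 °C. GTP added, mixtures warmed to 30 °C in a recording spectrophotometer, and assembly followed turbidimetrically. IC50 is the concentration inhibiting extent of assembly by 50% after 20 min.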
# [3] = tested on: MCF7; test: Antiproliferative activity against human MCF7 cells after 48 hrs by MTT assay; type: functional, cell-based; conditions: MCF7, 48 h; outline: as §1
# [4] = tested on: HepG2; test: Antiproliferative activity against human HepG2 cells after 48 hrs by MTT assay; type: functional, cell-based; conditions: HepG2, 48 h; outline: as §1
# [5] = tested on: B16-F10; test: Cell cycle arrest in mouse B16F10 cells assessed as accumulation at Go/G1 phase at 2 ug/ml after 24 hrs by flow cytometry analysis (reference value: 70.4 %); type: functional
# [6] = tested on: B16-F10; test: Cell cycle arrest in mouse B16F10 cells assessed as accumulation at G2/M phase at 2 ug/ml after 24 hrs by flow cytometry analysis (reference value: 17.67 %); type: functional
# [7] = tested on: B16-F10; test: Cell cycle arrest in mouse B16F10 cells assessed as accumulation at S phase at 2 ug/ml after 24 hrs by flow cytometry analysis (reference value: 9.97 %); type: functional
# [8] = tested on: B16-F10; test: Cell cycle arrest in mouse B16F10 cells assessed as accumulation at S phase at 1 ug/ml after 24 hrs by flow cytometry analysis (reference value: 9.97 %); type: functional
# [9] = tested on: B16-F10; test: Cell cycle arrest in mouse B16F10 cells assessed as accumulation at G2/M phase at 1 ug/ml after 24 hrs by flow cytometry analysis (reference value: 17.67 %); type: functional
SMILES,IC50 [1],IC50 [2],pIC50 [2],IC50 [3],IC50 [4],Activity [5],Activity [6],Activity [7],Activity [8],Activity [9]
CC(=O)N1N=C(c2ccc3ccccc3c2)OC1c1ccccc1 (centres undefined),2.57 µM,21.2 µM,4.17,2.43 µM,2.11 µM,–,–,–,–,–
COc1ccc(C2OC(c3ccc4ccccc4c3)=NN2C(C)=O)cc1 (centres undefined),6.86 µM,105 µM,3.51,7.35 µM,3.6 µM,–,–,–,–,–
CC(=O)N1N=C(c2ccc3ccccc3c2)OC1c1ccccc1Cl (centres undefined),4.93 µM,51.4 µM,3.83,2.36 µM,4.32 µM,–,–,–,–,–
CC(=O)N1N=C(c2ccc3ccccc3c2)OC1c1ccc(Cl)cc1 (centres undefined),2.48 µM,12.7 µM,4.44,2.63 µM,1.88 µM,–,–,–,–,–
CC(=O)N1N=C(c2ccc3ccccc3c2)OC1c1ccccc1F (centres undefined),6.05 µM,48.1 µM,3.84,3.44 µM,3.36 µM,–,–,–,–,–
CC(=O)N1N=C(c2ccc3ccccc3c2)OC1c1ccc(F)cc1 (centres undefined),4.65 µM,28.1 µM,4.07,3.02 µM,1.82 µM,–,–,–,–,–
CC(=O)N1N=C(c2ccc3ccccc3c2)OC1c1ccc2ccccc2c1 (centres undefined),1.56 µM,4.3 µM,4.93,1.01 µM,0.85 µM,1.72%,77.18%,2.04%,–,–
CC(=O)N1N=C(c2ccc3ccccc3c2)OC1c1cccnc1 (centres undefined),3.06 µM,20.1 µM,4.19,2.61 µM,2.86 µM,–,–,–,–,–
CC(=O)N1N=C(c2ccc3ccccc3c2)OC1c1ccncc1 (centres undefined),2.97 µM,22.8 µM,4.14,2.56 µM,2.17 µM,–,–,–,–,–
CC(=O)N1N=C(c2ccc3ccccc3c2)OC1c1ccc(C)cc1 (centres undefined),3.85 µM,30.5 µM,4.03,2.9 µM,2.26 µM,–,–,–,–,–
CC(=O)N1N=C(c2ccc3ccccc3c2)OC1c1ccsc1 (centres undefined),8.56 µM,51.9 µM,3.79,7.98 µM,6.82 µM,–,–,–,–,–
CC(=O)N1N=C(c2ccc3ccccc3c2)OC1c1ccc(OCc2ccccc2)cc1 (centres undefined),8.08 µM,58.2 µM,3.86,5.49 µM,3.38 µM,–,–,–,–,–
COc1cc2c(c(OC)c1OC)-c1ccc(OC)c(=O)cc1[C@@H](NC(C)=O)CC2 [COLCHICINE],–,–,–,–,–,–,–,–,2.43%,75.24%
COc1ccc(/C=C\c2cc(OC)c(OC)c(OC)c2)cc1O [COMBRETASTATIN A4],0.75 µM,2.9 µM,–,0.48 µM,0.54 µM,–,–,–,–,–

# The remaining compounds from weak to strong by IC50 [2], led by results:
IC50 [1],IC50 [2],pIC50 [2],IC50 [3],IC50 [4],SMILES,Activity [5],Activity [6],Activity [7],Activity [8],Activity [9]
9.01 µM,140 µM,3.4,18.2 µM,12.3 µM,CC(=O)N1N=C(c2ccc3ccccc3c2)OC1c1ccccc1[N+](=O)[O-] (centres undefined),–,–,–,–,–
9.32 µM,103 µM,3.54,7.59 µM,8.1 µM,CC(=O)N1N=C(c2ccc3ccccc3c2)OC1c1ccc([N+](=O)[O-])cc1 (centres undefined),–,–,–,–,–
7.18 µM,53.8 µM,3.77,6.02 µM,5.26 µM,CC(=O)N1N=C(c2ccc3ccccc3c2)OC1c1ccccn1 (centres undefined),–,–,–,–,–
6.98 µM,51.5 µM,3.88,5.49 µM,3.98 µM,CC(=O)N1N=C(c2ccc3ccccc3c2)OC1c1ccccc1Br (centres undefined),–,–,–,–,–
4.68 µM,33.8 µM,4.06,5.07 µM,2.08 µM,CC(=O)N1N=C(c2ccc3ccccc3c2)OC1c1ccc(Br)cc1 (centres undefined),–,–,–,–,–
2.58 µM,27.1 µM,4.08,2.12 µM,1.84 µM,CC(=O)N1N=C(c2ccc3ccccc3c2)OC1c1ccccc1O (centres undefined),–,–,–,–,–
2.36 µM,19.4 µM,4.3,2.34 µM,1.68 µM,CC(=O)N1N=C(c2ccc3ccccc3c2)OC1c1cccc(Br)c1 (centres undefined),–,–,–,–,–
1.61 µM,9.2 µM,4.55,1.98 µM,1.86 µM,CC(=O)N1N=C(c2ccc3ccccc3c2)OC1c1cccc(F)c1 (centres undefined),–,–,–,–,–
